Data set [1] deals with Structural capsid protein (Human immunodeficiency virus 1, UniProt Q76129). As to the kind of experiment: Inhibition of CAI-biotin peptide binding to GST-tagged HIV1 capsid C-terminal domain by alphascreen assay. A digest of the protocol:
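Competitive AlphaScreen assay: test compound competes with CAI-biotin peptide for binding to GST-CA. IC50 is the compound concentration that lowers the AlphaScreen signal by 50%.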
(Alpha assays give light when donor and acceptor beads are brought close together.)

Data set [2] is described as follows: Solubility of compound in PBS by UV spectral analysis. The format is physicochemical.
Data set [3] can be described thus: Cytotoxicity against human MT4 cells after 72 hrs by XTT assay. It is filed as cell-based. Summed up:
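The XTT read-out was run in parallel with the MT-4 infectivity assay, with two-fold serial compound dilutions on MT-4 cells.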

Data set [4] has as its system Human immunodeficiency virus 1. Kind of data set: Antiviral activity against HIV1 NL4-3 infected in human MT4 cells assessed as inhibition of viral replication after 3 days by luciferase reporter gene assay. It is filed as functional, organism-based. Conditions: Human immunodeficiency virus 1, NL4-3, MT4, 72 h. Summed up: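 Two-fold serial dilutions of compound were added to MT-4 cells infected with HIV-1 NL4-3 carrying a Renilla luciferase reporter. Replication was read as luciferase activity after 3 days. EC50 is the concentration inhibiting replication by 50%.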
Background: In a reporter assay the amount or activity of a reporter protein is the signal.

This is an account of results in ChEMBL document CHEMBL3822354, “Synthesis and evaluation of 2-pyridinylpyrimidines as inhibitors of HIV-1 structural protein assembly” (Bioorg Med Chem Lett, 2016).

≈ marks a conversion by molar mass, not a printed value.

Chain of Structural capsid protein (Q76129 whole entry, the tested form may be a part): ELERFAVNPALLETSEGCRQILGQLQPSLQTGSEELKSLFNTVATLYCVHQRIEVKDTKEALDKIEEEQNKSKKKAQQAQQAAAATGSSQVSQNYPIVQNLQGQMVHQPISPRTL

For orientation: IC50 means the midpoint of a concentration-inhibition curve. Low values mean greater potency, high ones weaker potency. Broadly, the solubility is the concentration that dissolves in the medium under given conditions. A lower solubility goes with a poorly soluble substance. In data set [1], `CCOC(=O)c1ccc(Nc2ccnc(-c3cccnc3)n2)cc1` returned an IC50 of 19 µM. This compound had a solubility in data set [2] of 61 µM (≈ 19.5 µg/mL).
Usually CC50 stands for the concentration that lowers cell viability or growth by half. A higher CC50 goes with lower toxicity to the cells. One may read the EC50 as the concentration needed to bring the measured effect to its halfway point. As for `Cc1cc(Nc2ccc(C(=O)NCCF)c(F)c2)nc(-c2cccnc2)n1`, the CC50 at 72 h in data set [3] came out at 35 µM. In data set [4], the half-maximal effective concentration (EC50) came out at 20 µM. The compound also showed a 50% inhibitory concentration (IC50) in data set [1] of 3 µM. The concentration in solution in data set [2] (solubility) was 98 µM (≈ 36.2 µg/mL).
`Cc1cc(Nc2ccc(C(=O)NCCF)c(F)c2)nc(-c2ccncc2)n1` came in with an IC50 in data set [1] of more than 100 µM. Further, in data set [2], the concentration in solution (solubility) came to 9 µM (≈ 3.32 µg/mL).
Compound `CC(=O)c1cc(Nc2cc(C)nc(-c3ccncc3)n2)ccc1F` showed a 50% inhibitory concentration (IC50) in data set [1] of 83 µM. In data set [2], the solubility is 23 µM (≈ 7.41 µg/mL).
Consider `O=C(NCCF)c1ccc(Nc2ccnc(-c3cccnc3)n2)cc1F`, for which the IC50 in data set [1] stood at 43 µM. In addition, the concentration in solution in data set [2] (solubility) came to 84 µM (≈ 29.8 µg/mL).
Taken in the same sequence, the figures for `CCOC(=O)c1ccc(Nc2cc(C)nc(-c3cccnc3)n2)cc1` were 21 µM and 71 µM (≈ 23.7 µg/mL).
In data set [1], `CCOC(=O)c1cccc(Nc2ccnc(-c3ccncc3)n2)c1` yielded an IC50 of more than 100 µM. In addition, in data set [2], the solubility worked out at 46 µM (≈ 14.7 µg/mL).
As to `CC(=O)c1ccc(Nc2cc(C)nc(-c3ccncc3)n2)cc1`, the IC50 in data set [1] was 54 µM. In data set [2], this compound had a solubility of 6 µM (≈ 1.83 µg/mL).
In turn, `Fc1ccc(Nc2ccnc(-c3ccncc3)n2)cc1F` yielded a half-maximal inhibitory concentration (IC50) in data set [1] of 81 µM. The compound also returned a solubility in data set [2] of 42 µM (≈ 11.9 µg/mL).
Taken in the same sequence, the figures for `CCOC(=O)c1ccccc1Nc1ccnc(-c2cccnc2)n1` were more than 100 µM and 94 µM (≈ 30.1 µg/mL).
Regarding `CC(=O)c1ccc(Nc2cc(C)nc(-c3cccnc3)n2)cc1`, the CC50 at 72 h in data set [3] came to 77 µM. The 50% effective concentration (EC50) in data set [4] came out at 50 µM. Further, the half-maximal inhibitory concentration (IC50) in data set [1] came out at 12 µM. Also, the solubility in data set [2] stood at 94 µM (≈ 28.6 µg/mL).
In turn, `CC(=O)c1ccc(Nc2cc(C)nc(-c3cccnc3)n2)cc1F` yielded a half-maximal inhibitory concentration (IC50) in data set [1] of 25 µM. The compound also registered a solubility in data set [2] of 32 µM (≈ 10.3 µg/mL).
Taken in the same sequence, the figures for `CCOC(=O)c1ccc(Nc2ccnc(-c3cccnc3)n2)c(F)c1` were 30 µM and 53 µM (≈ 17.9 µg/mL).
In the case of `Cc1cc(Nc2ccc(C(=O)NCCF)cc2)nc(-c2cccnc2)n1`, half-maximal cytotoxicity in data set [3] (CC50 at 72 h) was put at 44 µM. Moreover, in data set [4], the 50% effective concentration (EC50) worked out at 25 µM. This compound also came in with a 50% inhibitory concentration (IC50) in data set [1] of 8 µM. This compound also returned a solubility in data set [2] of 99 µM (≈ 34.8 µg/mL).
Compound `O=C(NCCF)c1ccc(Nc2ccnc(-c3ccncc3)n2)cc1` showed an IC50 in data set [1] of more than 100 µM. The amount in solution in data set [2] (solubility) came to 97 µM (≈ 32.7 µg/mL).
Taken in the same sequence, the figures for `CC(=O)c1ccc(Nc2ccnc(-c3cccnc3)n2)cc1` were 53 µM and 98 µM (≈ 28.5 µg/mL).
Taken in the same sequence, the figures for `CCOC(=O)c1ccc(Nc2ccnc(-c3ccncc3)n2)cc1` were 28 µM and 52 µM (≈ 16.7 µg/mL).
`CCOC(=O)c1cccc(Nc2ccnc(-c3cccnc3)n2)c1` had a half-maximal inhibitory concentration (IC50) in data set [1] of 21 µM. In addition, the solubility in data set [2] is 92 µM (≈ 29.5 µg/mL).
`CC(=O)c1cccc(Nc2ccnc(-c3cccnc3)n2)c1` had an IC50 in data set [1] of 39 µM. For the same compound, the solubility in data set [2] worked out at 97 µM (≈ 28.2 µg/mL).
`O=C(NCCF)c1cc(Nc2ccnc(-c3cccnc3)n2)ccc1F` showed an IC50 in data set [1] of 68 µM. Moreover, the concentration in solution in data set [2] (solubility) came to 97 µM (≈ 34.5 µg/mL).
For the compound `Cc1cc(Nc2ccc(C(=O)N3CCN(C(=O)C4CCCO4)CC3)cc2)nc(-c2cccnc2)n1` (configuration not stated), the concentration for half-maximal inhibition (IC50) in data set [1] was 54 µM. Also, the solubility in data set [2] is 99 µM (≈ 46.8 µg/mL).
The compound `Cc1cc(Nc2cc(F)c(F)c(F)c2)nc(-c2cccnc2)n1` returned an IC50 in data set [1] of 22 µM. In data set [2], this compound showed a solubility of 73 µM (≈ 23.1 µg/mL).
Take `CC(=O)c1cccc(Nc2cc(C)nc(-c3ccncc3)n2)c1`: the IC50 in data set [1] was more than 100 µM. This compound also yielded a solubility in data set [2] of 29 µM (≈ 8.83 µg/mL).
Taken in the same sequence, the figures for `CCOC(=O)c1ccc(Nc2cc(C)nc(-c3ccncc3)n2)cc1` were 36 µM and 4 µM (≈ 1.34 µg/mL).
Taken in the same sequence, the figures for `O=C(NCCF)c1ccc(Nc2ccnc(-c3cccnc3)n2)c(F)c1` were 73 µM and 96 µM (≈ 34.1 µg/mL).
Taken in the same sequence, the figures for `Cc1cc(Nc2ccc(C(=O)N3CCN(c4ccc(F)cc4)CC3)cc2)nc(-c2cccnc2)n1` were 20 µM and 42 µM (≈ 19.7 µg/mL).
Turning to `CC(=O)c1cc(Nc2cc(C)nc(-c3cccnc3)n2)ccc1F`, the CC50 at 72 h in data set [3] is more than 100 µM. Also, the concentration for a half-maximal effect (EC50) in data set [4] was more than 100 µM. The compound further had an IC50 in data set [1] of 9 µM. For the same compound, the concentration in solution in data set [2] (solubility) came to 40 µM (≈ 12.9 µg/mL).
Compound `CC(=O)c1ccc(Nc2ccnc(-c3ccncc3)n2)cc1` showed an IC50 in data set [1] of more than 100 µM. In data set [2], this compound displayed a solubility of 37 µM (≈ 10.7 µg/mL).
`CC(=O)c1cccc(Nc2cc(C)nc(-c3cccnc3)n2)c1`: the CC50 at 72 h in data set [3] turned out to be 64 µM. Moreover, the EC50 in data set [4] was 23 µM. The IC50 in data set [1] came out at 10 µM. The concentration in solution in data set [2] (solubility) was 95 µM (≈ 28.9 µg/mL).
On to `Cc1cc(Nc2cc(C(=O)NCCF)ccc2F)nc(-c2cccnc2)n1`, for which the IC50 in data set [1] came to 52 µM. The solubility in data set [2] was determined as 98 µM (≈ 36.2 µg/mL).
`Cc1cc(Nc2ccc(C(=O)NCCF)cc2)nc(-c2ccncc2)n1` displayed an IC50 in data set [1] of more than 100 µM. Also, the concentration in solution in data set [2] (solubility) came to 40 µM (≈ 14.1 µg/mL).
`Cc1cc(Nc2ccc(C(=O)NCCF)cc2F)nc(-c2cccnc2)n1` returned a cytotoxic concentration (CC50) at 72 h in data set [3] of more than 100 µM. For the same compound, in data set [4], the concentration giving a half-maximal response (EC50) was more than 100 µM. Also, the IC50 in data set [1] was 15 µM. This compound yielded a solubility in data set [2] of 50 µM (≈ 18.5 µg/mL).
As to `Fc1ccc(Nc2ccnc(-c3cccnc3)n2)cc1F`, the half-maximal inhibitory concentration (IC50) in data set [1] was 38 µM. In data set [2], the solubility turned out to be 67 µM (≈ 19 µg/mL).
Taken in the same sequence, the figures for `O=C(NCCF)c1ccc(Nc2ccnc(-c3cccnc3)n2)cc1` were 34 µM and 99 µM (≈ 33.4 µg/mL).
`CC(=O)c1ccc(F)c(Nc2cc(C)nc(-c3cccnc3)n2)c1` displayed an IC50 in data set [1] of more than 100 µM. Moreover, the solubility in data set [2] is 58 µM (≈ 18.7 µg/mL).
